High-throughput results from PubChem BioAssay.
Rows were chosen to be rich in hits. Some 2.8% of all compounds tested hit in one or more screens of this group.
EP2 mod = modulates human prostaglandin E2 receptor EP2 signaling. P43116. EP2-expressing cells, cAMP HTRF FRET, PGE2 co-stimulation. induction, % at 25 µM. hit rate 0.83% among 260,000. AID 940;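 active = compounds whose cAMP rise, as percent of the full-agonist control response, exceeds 60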;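 note: rat C6 glioma line stably carrying human EP2 under a CMV promoter; the protocol text gives 20 µM as final concentration; 100% = response of wells given 1 µM PGE2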
Target sequence (P43116 whole entry, looked up): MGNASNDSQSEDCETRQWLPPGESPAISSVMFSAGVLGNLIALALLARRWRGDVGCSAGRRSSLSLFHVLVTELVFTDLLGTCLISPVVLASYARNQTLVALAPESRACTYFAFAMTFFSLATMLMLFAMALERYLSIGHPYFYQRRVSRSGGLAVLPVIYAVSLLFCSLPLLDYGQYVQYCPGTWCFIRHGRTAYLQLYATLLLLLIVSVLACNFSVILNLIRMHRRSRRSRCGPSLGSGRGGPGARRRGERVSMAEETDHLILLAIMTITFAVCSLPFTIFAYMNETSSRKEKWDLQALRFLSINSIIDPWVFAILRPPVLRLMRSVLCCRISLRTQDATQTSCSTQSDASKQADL
NPY Y2 blocker = antagonists of human neuropeptide Y receptor Y2 | P49146 | NPY-Y2 expressing cells, antagonist mode | inhibition, % at 2.7 µM | hit rate 0.99% among 140,000 | AID 793;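 note: 0% = vehicle with agonist challenge and 100% = reference antagonist with challenge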
Target sequence (P49146 whole entry, looked up): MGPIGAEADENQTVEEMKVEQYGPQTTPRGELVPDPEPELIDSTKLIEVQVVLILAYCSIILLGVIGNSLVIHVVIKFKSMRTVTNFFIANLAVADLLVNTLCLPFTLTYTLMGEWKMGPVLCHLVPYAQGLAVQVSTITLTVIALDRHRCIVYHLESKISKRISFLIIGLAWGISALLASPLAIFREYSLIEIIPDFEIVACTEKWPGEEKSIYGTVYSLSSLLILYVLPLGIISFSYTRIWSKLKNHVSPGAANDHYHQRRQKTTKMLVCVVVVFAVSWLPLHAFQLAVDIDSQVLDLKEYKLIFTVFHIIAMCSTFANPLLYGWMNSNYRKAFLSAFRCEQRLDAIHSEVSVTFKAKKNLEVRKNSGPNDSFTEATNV
NPY-Y2 PAM-ag = human NPY-Y2 potentiation or agonism, primary screen | P49146 | activation, % at 3.6 µM | AID 1359 | hit rate 0.45% among 220,000 | cells expressing NPY-Y2, potentiator/agonist read-out; in the data active = activation above about 27%;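 note: cells stimulated with NPY near EC25 plus isoproterenol at EC100; 0% = vehicle plus submaximal agonist and 100% = vehicle plus saturating agonist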
PGE2 EP2 inh = blocks the human prostaglandin E2 receptor EP2 | C6 glioma cells expressing human EP2, cAMP TR-FRET; cells stimulated with saturating PGE2 | AID 1422 | hit rate 0.52% among 260,000 | inhibition, % at 25 µM | P43116;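 active = percent inhibition above 40 after rounding to a whole number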;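 note: rat C6 glioma host cells with rolipram phosphodiesterase inhibitor present; the protocol text gives 20 µM as final concentration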
NPY-Y1 antag = blocks the human neuropeptide Y Y1 receptor; hit rate 1% among 200,000; P25929; HEK293-CNG Y1 cells, membrane potential fluorescence; NPY at EC95, then isoproterenol; inhibition, % at 3.6 µM; AID 1040;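 active = inhibition above the campaign mean inhibition of all tested compounds plus 3 SD, cut at about 20% in these data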;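 note: 0% = DMSO wells given NPY plus isoproterenol and 100% = isoproterenol alone without NPY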
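Assay system: HEK293 Y1/CNG channel cell line; Doses: single compound dose of 3.6 µM, 0.4% DMSO; Timing: dye 3 h, compound 60 min room temperature, stimulation 45 min; Technique: Membrane-potential fluorescent dye readout; Measure: % inhibition of NPY effect.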
NPY-Y1 PAM-ag = potentiates or activates human NPY-Y1 receptor; activation, % at 3.6 µM; NPY-Y1 expressing cells, potentiator/agonist activation; hit rate 0.37% among 220,000; in the data active = activation above about 33%, passing the limit was not always enough;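 note: cells stimulated with NPY at EC10 then isoproterenol at EC100; 0% = low agonist plus stimulus and 100% = saturating agonist plus stimulus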
NPY-Y1 ant conf = human NPY-Y1 antagonism, confirmation | shares compounds with NPY-Y1 antag | HEK293-CNG NPY-Y1, membrane potential fluorescence, cAMP; NPY challenge against isoproterenol-raised cAMP | inhibition, % at 3.6 µM | hit rate 21% among 1,200; in the data active = inhibition above about 20%;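 note: 0% = vehicle with agonist plus stimulus and 100% = stimulus alone without agonist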
NPY2 antag ctr = human NPY-Y2 antagonism in NPY-Y1 counter-screen. shares compounds with NPY-Y1 antag. HEK293 NPY-Y2 CNG membrane potential fluorescence; cells given NPY, then isoproterenol. inhibition, % at 3.6 µM. hit rate 28% among 1,200;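 note: 0% = DMSO with agonist challenge and 100% = reference antagonist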
Numbers without * were called inactive; · = no result shown; ! = not active in a repeat. Cut-off read from the data, not from the text of the source, unless noted: active = inhibition above about 17%; inactive = the rest.

SMILES | EP2 mod | NPY Y2 blocker | NPY-Y2 PAM-ag | PGE2 EP2 inh | NPY-Y1 antag | NPY-Y1 PAM-ag | NPY-Y1 ant conf | NPY2 antag ctr
Cc1ccc(N2C(=O)c3ccccc3NC2C(C)Cc2ccc3c(c2)OCO3)cc1 (centres undefined) | 50.5 | 16.9 | -17.0 | 3.4 | 44.0* | -50.5 | 119.8* | 108.2*
O=C(C1CC(c2ccccc2Cl)=NO1)N1CCOCC1 (centres undefined) | 37.3 | · | · | 10.4 | · | · | · | ·
COc1ccc(NC(=O)c2cc(S(=O)(=O)N3CCCC3)oc2C)cc1 | -0.4 | · | 8.3 | 7.9 | · | 9.8 | · | ·
Cc1cc(C(=O)N2CCc3c([nH]c4ccccc34)C2c2cccc(Cl)c2)nn1C (centres undefined) | 14.6 | · | -18.8 | 8.7 | 36.3* | -17.9 | 19.5 | 61.5*
COc1cc2cnncc2cc1OC | 16.8 | -0.7 | -4.1 | 5.2 | 3.6 | -10.1 | · | ·
CC(NC(=O)Cn1c(NCCO)nc2ccccc21)C1CC2CCC1C2 (centres undefined) | -6.0 | · | -11.7 | 7.0 | 40.1* | -39.2 | 25.1* | 12.1
CC(=O)Nc1ccccc1-c1nc2ccccc2nc1OCC(=O)c1ccc2ccccc2c1 | 1.4 | 12.9 | -0.3 | 7.7 | 20.7* | -17.1 | 15.1 | 7.9
CN(C)CCN(Cc1ccccn1)Cc1cn[nH]c1-c1ccc(Cl)cc1 | -34.7 | · | · | 5.5 | · | · | · | ·
Cc1cc(C(F)F)n2nc(C(=O)N3C4CCC3CC(c3ccc(F)cc3)C4)nc2n1 (centres undefined) | -13.7 | · | · | 7.7 | · | · | · | ·
COc1cc(NS(=O)(=O)c2ccc(NC(=S)NC(=O)c3ccco3)cc2)nc(OC)n1 | -17.0 | · | 3.8 | 21.4 | · | 2.5 | · | ·
O=C(OCC(=O)N1N=C(c2ccc(Cl)cc2)CC1c1ccco1)c1ccccc1O (centres undefined) | 43.3 | 10.7 | -7.1 | 5.8 | 21.9* | -2.9 | 5.9 | 9.0
O=C(CSc1n[nH]c(-c2ccco2)n1)Nc1ccc(Cl)cc1Cl | -34.0 | · | · | 9.7 | · | · | · | ·
C/C(=C\c1ccccc1)C(=O)N1CCN(c2cccc(C(F)(F)F)c2)CC1 | -54.9 | 12.3 | -22.4 | 4.7 | 15.0 | -4.7 | · | ·
Clc1cccc(OCCN2CCN(CCOc3cccc(Cl)c3)CC2)c1 | -47.4 | 10.7 | -3.6 | 1.5 | 21.1* | -4.8 | 4.9 | 6.5
O=C(Nc1ccccc1F)N(Cc1cc2cc3c(cc2[nH]c1=O)OCCO3)CC1CCCO1 (centres undefined) | -47.6 | · | · | 6.1 | · | · | · | ·
CCC(=O)NNc1nc2c(c(=O)n1-c1ccc(OC)cc1)C1(CCCCC1)Cc1ccccc1-2 | -92.6 | · | · | 10.9 | · | · | · | ·
Cc1cc2n(n1)C(c1ccc(C(=O)O)cc1)Nc1ccccc1-2 (centres undefined) | 6.1 | · | · | 7.6 | · | · | · | ·
N#C/C(=N\Nc1cccc2ccccc12)c1nnc2n1CCCCC2 | -0.8 | -0.9 | 0.0 | 7.9 | 20.3* | 1.4 | -0.9 | 2.6
CC(C)n1cc(NC(=O)c2cc(-c3ccccc3)on2)cn1 | -90.8 | 9.0 | -26.9 | 21.8 | 23.6* | -32.6 | 4.6 | 13.6
COc1ccc(N(C)S(=O)(=O)c2ccc(Cl)c(C(=O)NCCc3ccc(Cl)cc3)c2)cc1 | -23.0 | · | 5.4 | 8.7 | 29.4* | 4.8 | 9.1 | 9.5
CCOC(=O)C1=C(c2ccccc2)O/C(=C(/C#N)C(F)(F)F)S1 | 11.8 | 11.9 | -13.8 | -0.5 | 31.8* | -38.6 | 10.3 | 42.4*
Cc1ccc(C(=O)N2c3ccccc3N(Cc3ccccc3)C(=O)C2(C)C)cc1 | 31.2 | 10.0 | 34.8 | 3.2 | 30.3* | -40.0 | 13.4 | 6.7
CCOC(=O)/C=C1\NC(C)(C)Cc2cc(OC)c(OC)cc21 | 27.6 | -0.1 | -19.3 | 0.7 | -2.8 | 4.3 | · | ·
COc1ccc(C2(C(=O)N[C@@H](Cn3nc(C4CC4)ccc3=O)C(C)C)CC2)cc1 | 14.8 | · | · | · | · | · | · | ·
COc1ccc(/C=C/c2cc[n+](C)cc2)cc1OC | -27.1 | · | · | 12.8 | · | · | · | ·
SMILES | EP2 mod | NPY Y2 blocker | NPY-Y2 PAM-ag | PGE2 EP2 inh | NPY-Y1 antag | NPY-Y1 PAM-ag | NPY-Y1 ant conf | NPY2 antag ctr
CC(C)(C)C(=O)c1cn(CC(=O)NCCc2ccccc2)c2ccccc12 | -20.5 | · | · | 19.2 | · | · | · | ·
CCCC(C)NC(=O)C1CCCN(S(=O)(=O)c2ccc(Cl)cc2)C1 (centres undefined) | 1.5 | · | · | 11.3 | · | · | · | ·
O=C(c1nccs1)C1CCN(C(=O)Cc2ccc(F)cc2)CC1 | -11.8 | · | · | · | · | · | · | ·
Cc1cn(S(=O)(=O)c2ccc(Br)c3ccccc23)cn1 | 13.8 | 6.7 | -29.2 | 6.1 | 27.3* | -21.9 | 9.8 | 6.9
CCN(CC)CCN(Cc1cc2ccc(C)c(C)c2[nH]c1=O)C(=S)NCc1ccco1 | -25.9 | · | -31.2 | 8.1 | 27.1* | -19.9 | 14.6 | 15.5
Cc1ccc(N=Cc2c(O)n(-c3cc(Cl)ccc3N3CCOCC3)c(=O)c3ccccc23)cc1C | 2.1 | 5.9 | -33.8 | 13.7 | 22.2* | -80.0 | 15.2 | 26.9*
CCOC(=O)c1c(NC(=O)COC(=O)c2ccncc2)sc(C)c1C | 20.6 | · | -0.2 | 3.7 | -1.2 | 7.5 | · | ·
CCS(=O)(=O)N1CCN(S(=O)(=O)c2ccc(S(=O)(=O)NC3CCCC3)cc2)CC1 | -13.7 | · | · | 7.6 | · | · | · | ·
Cc1ccc(CNC(=O)c2ccc(NS(=O)(=O)c3c(C)noc3C)cc2)cc1 | 3.0 | 10.3 | -2.8 | · | 27.6* | -6.8 | 10.6 | 10.1
Cc1ccc(C)n1-c1ccccc1N1CCCCC1 | 63.5* | · | 12.4 | 5.3 | 56.2* | 8.7 | 3.0 | 3.1
O=C1CCC(C(=O)OCc2ccccc2)N1 (centres undefined) | 14.3 | 1.2 | -21.1 | 6.2 | 5.9 | 1.1 | · | ·
COc1ccccc1NC(=O)N(Cc1ccccc1Cl)Cc1cc2ccc(C)c(C)c2[nH]c1=O | 19.9 | · | · | 16.7 | · | · | · | ·
CCCCCCC(=O)Nc1c2c(nc3ccccc13)N(C)CC2 | -41.0 | 9.9 | 0.0 | 15.8 | 24.5* | -34.5 | 6.2 | 8.4
CC(C)CC1(C)NC(=O)N(CC(=O)Nc2cccc(S(=O)(=O)N(C)c3ccccc3)c2)C1=O (centres undefined) | -37.3 | · | -20.1 | 3.0 | 50.7* | -51.9 | 45.9* | 50.5*
